ChEMBL document CHEMBL2021849, “Synergistic TRAIL sensitizers from Barleria alluaudii and Diospyros maritima” (J Nat Prod, 2012)

Experiments:
ACHN [1] = experiment: Ratio of EC50 for human ACHN cells to EC50 for human ACHN cells in presence of 40 ng/ml TRAIL; assay type: functional
Method in brief: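 Synergy taken as the ratio of the two EC50 values read from ACHN cell death curves, one run without TRAIL and one with 40 ng/mL TRAIL. Treatment lasted 20–24 h.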

ACHN [2] = experiment: Cytotoxicity against human ACHN cells assessed as cell death after 20 to 24 hrs by XTT assay in presence of 40 ng/ml TRAIL; assay type: functional, cell-based
ACHN [3] = experiment: Cytotoxicity against human ACHN cells assessed as cell death after 20 to 24 hrs by XTT assay; assay type: functional, cell-based

SMILES | Ratio EC50 (ACHN [1]) | EC50 (ACHN [2]) [µM] | EC50 (ACHN [3]) [µM]
CC(C)=CC[C@]12O[C@H]1C(=O)c1ccccc1C2=O | 2.4 | 16.7 | 39.7
CC(C)=CC[C@]12O[C@H]1C(=O)c1cccc(O)c1C2=O | 1.4 | 4.7 | 6.4
C[C@@H]1CC(=O)c2c(O)cccc2[C@@H]1O |  | > 60 | > 60
CC1=CC(=O)c2c(ccc(C(C)c3ccc4c(c3O)C(=O)C=C(C)C4=O)c2O)C1=O |  | > 30 | > 30
CC1=CC(=O)c2c(ccc(-c3ccc4c(c3O)C(=O)C=C(C)C4=O)c2O)C1=O [ELLIPTINONE] | 3.5 | 3.8 | 13.2
CC1=CC(=O)c2c(O)ccc(-c3ccc(O)c4c3C(=O)C(C)=CC4=O)c2C1=O [MARITINONE] | 3.8 | 1.5 | 5.8
CC1=CC(=O)c2c(O)cccc2C1=O [PLUMBAGIN] | 2 | 3.7 | 7.3
Cc1ccc2c(c1)C(=O)c1ccccc1C2=O [TECTOQUINONE] |  | > 50 | > 50
